Screening results as filed in PubChem.
An excerpt weighted towards active compounds, which were near 2.9% of everything screened.
ERAP1 HTS inh = blocks human ERAP1 aminopeptidase activity; 340,000 compounds, 0.15% hits; Q9NZ08; AID 652197; inhibition, % at 10.7 µM; recombinant ERAP1, Leu-AMC fluorescence, 60 min;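 active means mean replicate inhibition of at least 30%, or all replicates individually reaching that 30% level; inactive means mean below 30% and not every replicate reaching it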;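 further: 0% = neutral control wells and 100% = L-leucinethiol positive control wells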
S100A4 MyoIIA = S100A4-myosin IIA interaction inhibition; AID 652163; P26447; inhibition, % at 10.7 µM; S100A4/TAMRA-MyoIIA peptide fluorescence polarization; 360,000 compounds, 0.14% hits;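 active means mean inhibition of at least 70% across replicates, with every replicate also reaching that level; inconclusive means mean inhibition reaches 70% but some replicates fall short; inactive means mean inhibition below 70%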
Target sequence (P26447 whole entry, looked up): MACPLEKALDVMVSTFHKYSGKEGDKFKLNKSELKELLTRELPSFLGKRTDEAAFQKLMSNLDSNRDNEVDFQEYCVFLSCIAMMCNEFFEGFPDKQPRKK
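Test system: S100A4 monomer protein. Medium: HEPES buffer with Ca2+, pH 7.2. Reagent: fluorescent myosin IIA peptide, 5 nM. Compound dosing: single-point compound testing. Timing: 5 min between mix addition and reading. Benchmarks: DMSO neutral and TFP positive wells.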
SIRT5 block = blocks human SIRT5 desuccinylation of peptide; AID 652115; Purified SirT5, succinyl-peptide AMC, trypsin-coupled fluorescence; 330,000 compounds, 1.1% hits; inhibition, % at 15 µM; Q9NXA8; in the data active means inhibition above about 15%; inconclusive means no clear call, values can overlap the other calls
Target sequence (Q9NXA8 whole entry, looked up): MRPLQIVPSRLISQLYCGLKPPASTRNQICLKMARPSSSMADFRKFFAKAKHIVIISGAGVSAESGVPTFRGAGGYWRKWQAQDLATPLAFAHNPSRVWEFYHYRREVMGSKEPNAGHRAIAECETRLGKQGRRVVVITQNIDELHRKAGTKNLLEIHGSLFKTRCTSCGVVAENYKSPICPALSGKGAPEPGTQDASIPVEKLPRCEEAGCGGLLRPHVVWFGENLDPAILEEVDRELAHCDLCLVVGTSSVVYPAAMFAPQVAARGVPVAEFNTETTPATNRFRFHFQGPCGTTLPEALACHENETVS
DENV2 CPE = DENV2-induced cell death inhibition | DENV2-infected cells, cytopathic effect rescue, plate reader | 350,000 compounds, 1.7% hits | CPE inhibition, % at 9.99 µM; in the data active means CPE inhibition above about 20%, passing the limit was not always enough; inconclusive means no clear call, values can overlap the other calls; tested in BHK-21 cells;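 further: 0% = median of neutral control wells and 100% = median of positive control wells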
CAL PDZ FP-1 = inhibitors of human CAL PDZ peptide binding; Q9HD26; purified CAL PDZ, TMR-peptide fluorescence polarization, 1 h; inhibition, % at 20 µM; 330,000 compounds, 0.02% hits; AID 504414;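 active means highest replicate inhibition of at least 40%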;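 further: plate controls were DMSO neutral control wells for no effect and unlabeled competitor peptide control wells for full effect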
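System: tagged CAL PDZ domain. Schedule: 1 h room-temperature incubation prior to read. Signal: fluorescence polarization (mP). Measure: percent inhibition from loss of millipolarization.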
CAL PDZ FP-2 = blocks peptide binding to the human CAL PDZ domain; Q9HD26; AID 602252; purified CAL PDZ, TMR-peptide fluorescence polarization, 1 h; inhibition, % at 24.9 µM; 300,000 compounds, 0.92% hits;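 active means mean inhibition of at least 30% with at least half of replicates also reaching 30%; inconclusive means no clear call, values can overlap the other calls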;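 further: 0% = DMSO neutral control and 100% = excess unlabeled competitor peptide PRC23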
Numbers without * were called inactive; u = inconclusive; x = no result shown.

SMILES	ERAP1 HTS inh	S100A4 MyoIIA	SIRT5 block	DENV2 CPE	CAL PDZ FP-1	CAL PDZ FP-2
COC(=O)C1(N2C(=O)O[C@@H](Cc3ccccc3)[C@H]2/C=C/C2CC2)CCCC1	-2	7	-2	-2	x	x
C[C@H](CO)N1C[C@H](C)[C@@H](CN(C)S(=O)(=O)c2cn(C)cn2)Oc2ccc(NC(=O)C3CC3)cc2C1=O	-2	5	-3	-7	-1	-3
O=C(NC1CCCC1)[C@H]1[C@H](CO)[C@H]2Cn3c(cccc3=O)[C@@H]1N2CC1CCCC1	0	6	2	-3	x	x
COc1ccc(S(=O)(=O)N(C)C[C@@H]2OCCCC[C@@H](C)Oc3ccc(NC(=O)CCCN(C)C)cc3C(=O)N([C@@H](C)CO)C[C@H]2C)cc1	-1	-1	-7	6	x	x
CN(C)Cc1c(C(=O)N/N=C/c2ccc(OCc3c(F)cccc3Cl)cc2)nnn1-c1nonc1N	0	7	-4	-2	2	77*
CCNC(=O)C[C@H]1CC[C@H]2[C@@H](COC[C@H](O)CN2C(=O)c2cccnc2)O1	-3	-34	0	94*	x	x
C[C@@H]1CCCCO[C@@H](CN(C)S(=O)(=O)c2ccc(F)cc2)[C@@H](C)CN([C@H](C)CO)C(=O)c2cc(NC(=O)Cc3ccccc3)ccc2O1	x	x	x	2	x	x
Cc1cc(F)c(F)cc1C(=O)N1CCCC1	3	-8	-1	-1	0	53*
O=C(c1ccncc1)N1C[C@@H]2[C@H](c3ccccc31)[C@@H](CO)N2C(=O)CN1CCOCC1	5	97*	7	9	x	x
COc1ccc(N=Nc2ccc(N)nc2N)cc1	10	13	-1	8	2	-3
C[C@@H]1CCCCO[C@H](CN(C)Cc2ccc(C(F)(F)F)cc2)[C@H](C)CN([C@H](C)CO)C(=O)c2cc(NC(=O)c3ccncc3)ccc2O1	-2	-31	20*	u	x	x
C=CCN1C(=O)[C@@]2(O[C@@H](CCn3cc([C@H](O)c4ccccc4)nn3)[C@H]([Si](C)(C)c3ccc(OC)cc3)[C@H]2C)c2ccccc21	-8	-1	2	-5	x	x
CC1C(=O)N(Cc2cn(CC3CCCCC3)nn2)CCS(=O)(=O)N1Cc1ccc(-c2ccc(Cl)c(Cl)c2)cc1 (centres undefined)	-1	2	-2	57*	x	x
C[C@H]1CN([C@@H](C)CO)C(=O)CCCn2cc(nn2)CO[C@H]1CN(C)Cc1ccc(C(=O)O)cc1	3	-2	-4	25*	x	x
CCCCN(CCCC)S(=O)(=O)c1c(C)[nH]c(=O)[nH]c1=O	-5	-2	22*	-2	1	-2
C[C@@H]1CN([C@H](C)CO)C(=O)Cc2cc(NS(=O)(=O)c3ccc(F)cc3)ccc2O[C@@H]1CN(C)C(=O)Nc1ccccc1	1	-2	-2	-4	x	x
C[C@H](CO)N1C[C@H](C)[C@@H](CN(C)CC2CC2)OCCCC[C@H](C)Oc2ccc(NC(=O)Nc3ccc(F)cc3)cc2C1=O	1	-2	2	1	x	x
O=C(Nc1ccc(-c2ccccc2)cc1)[C@@H]1[C@@H](CO)[C@@H]2Cn3c(cccc3=O)[C@@H]2N1CC1CCCC1	1	3	15*	15	x	x
OC[C@@H]1[C@@H](c2ccc(-c3ccccc3F)cc2)[C@@H]2CN(Cc3ccncc3)CCCCN12	x	x	x	22*	x	x
O=c1nccc(N/N=C/c2ccccc2)[nH]1	-1	-20	24*	-3	1	-7
C[C@H](CO)N1C[C@H](C)[C@H](CN(C)Cc2cccc(C(=O)O)c2)Oc2cc(C3=CCCC3)ccc2S1(=O)=O	-2	-5	x	44*	x	x
CC(=O)N(C)C[C@@H]1Oc2ncc(-c3cccnc3)cc2C(=O)N([C@H](C)CO)C[C@@H]1C	0	11	-2	-6	x	x
Cc1cccc(/N=C/c2c(O)cc(C)oc2=O)n1	0	-51	15*	x	1	0
CO[C@H]1CN(C)C(=O)c2ccc(NC(=O)c3ccc(F)cc3)cc2OC[C@@H](C)N(C(=O)CC2CC2)C[C@H]1C	0	-9	-3	4	x	x
C[C@@H]1CCCCO[C@H](CN(C)Cc2ccc(Cl)c(Cl)c2)[C@@H](C)CN([C@H](C)CO)C(=O)c2cc(NS(C)(=O)=O)ccc2O1	-1	-19	-1	9	x	x
C[C@H]1CN([C@@H](C)CO)C(=O)c2cc(NC(=O)CCC(F)(F)F)ccc2O[C@H]1CN(C)S(C)(=O)=O	0	2	-2	13	x	x
Cc1noc(C)c1NC(=O)Nc1cccc2c1O[C@@H](CN(C)C(=O)Nc1ccccc1)[C@@H](C)CN([C@@H](C)CO)C2=O	5	-12	-2	-3	x	x
CN(C)CCNc1nc2sc3c(c2c(=O)n1-c1ccc(F)cc1)CCCCC3	15	2	-2	26*	0	-7
